Data: ChEMBL document CHEMBL1146290, “Core exploration in optimization of chemokine receptor CCR4 antagonists” (Bioorg Med Chem Lett, 2007)
Calls of active or inactive are those of the source. No cut-off for these calls is given here.

Legend:
[1] = molecular target: T1, C-C chemokine receptor type 4 (Homo sapiens, UniProt P51679); assay: Displacement of [125I]MDC from human CCR4 expressed in HEK293 cells; assay type: cell-based
T1 sequence (P51679 whole entry): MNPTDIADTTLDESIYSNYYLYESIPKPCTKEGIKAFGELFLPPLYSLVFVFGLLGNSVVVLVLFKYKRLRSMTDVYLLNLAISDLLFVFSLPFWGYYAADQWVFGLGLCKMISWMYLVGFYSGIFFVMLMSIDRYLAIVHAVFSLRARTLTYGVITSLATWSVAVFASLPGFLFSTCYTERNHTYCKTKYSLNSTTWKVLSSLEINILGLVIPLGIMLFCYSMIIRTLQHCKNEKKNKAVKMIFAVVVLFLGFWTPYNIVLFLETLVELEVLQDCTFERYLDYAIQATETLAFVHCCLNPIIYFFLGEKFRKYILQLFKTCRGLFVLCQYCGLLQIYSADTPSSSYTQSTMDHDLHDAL

[2] = Carcinogenicity in SOS chromotest; assay type: ADME
[3] = molecular target: CYP450 (isoform not stated) (Homo sapiens, UniProt P04798+P05177+P05181+P08684+P10632+P10635+P11509+P11712+P13584+P20813+P20815+P20853+P24462+P24903+P33260+P33261+P51589+P78329+P98187+Q02928+Q08477+Q16678+Q16696+Q5TCH4+Q6VVX0+Q7Z449+Q8TAV3+Q96SQ9+Q9HB55); assay: Inhibition of CYP450; assay type: ADME
[4] = molecular target: T1, C-C chemokine receptor type 4; assay: Antagonist activity at human CCR4 expressed in CEMS529 cells assessed as effect on calcium mobilization; assay type: functional, cell-based
[5] = Metabolic stability in human microsomes; assay type: ADME, Microsome
[6] = Toxicity in human immortalized hepatocytes; assay type: cell-based, Hepatocyte
[7] = molecular target: T2, C-C chemokine receptor type 4 (Mus musculus) (UniProt P51680); assay: Inhibition of ovalbumin-induced eosinophil infiltration in BALB/c mouse allergic inflammation model at 5 mg/kg, po; assay type: functional, organism-based; parameters: dose 5 mg/kg
T2 sequence (whole entry): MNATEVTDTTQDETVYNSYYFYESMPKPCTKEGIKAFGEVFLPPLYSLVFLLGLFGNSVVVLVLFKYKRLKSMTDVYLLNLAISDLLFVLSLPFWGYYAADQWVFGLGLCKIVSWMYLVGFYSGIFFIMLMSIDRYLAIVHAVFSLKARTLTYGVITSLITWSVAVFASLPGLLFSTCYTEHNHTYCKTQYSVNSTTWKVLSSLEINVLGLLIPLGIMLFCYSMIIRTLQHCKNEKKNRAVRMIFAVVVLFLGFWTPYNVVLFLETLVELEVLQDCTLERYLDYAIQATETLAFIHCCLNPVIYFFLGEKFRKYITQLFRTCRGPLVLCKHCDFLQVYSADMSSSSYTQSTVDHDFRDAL
Outline: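 Mice previously immunized with ovalbumin; dexamethasone given orally at 5 mg/kg as reference control. Total leukocytes, total eosinophils and percent eosinophils counted in bronchoalveolar lavage fluid. Seven to eight mice per group; means ± SEM; significance versus vehicle group by ANOVA with Dunnett's test (p < 0.05).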

[8] = molecular target: T2, C-C chemokine receptor type 4 (Mus musculus); assay: Inhibition of ovalbumin-induced eosinophil infiltration in sc dosed BALB/c mouse allergic inflammation model
[9] = molecular target: T2, C-C chemokine receptor type 4 (Mus musculus); assay: Inhibition of ovalbumin-induced eosinophil infiltration in BALB/c mouse allergic inflammation model at 30 mg/kg, sc

Row | IC50 [1] | SMILES | other results
1 | 4900 nM | CCN(CC)CCCC(C)Nc1nc(NCc2ccc(Cl)cc2Cl)c2[nH]cnc2n1 (configuration not stated) | –
2 | 280 nM | CCN(CC)C(C)CCCNc1nccc(NCc2ccc(Cl)cc2Cl)n1.N (configuration not stated) | Activity [2]: Non-toxic; IC50 [3]: > 1000 nM; IC50 [4]: 800 nM; Stability [5]: 0.1 nmol/mg/min; IC50 [6]: > 40000 nM
3 | 80 nM | O=C([C@@H]1CCCN1)N1CCN(c2nc(NCc3ccc(Cl)cc3Cl)c3cccnc3n2)CC1 | –
4 | 3600 nM | CCN(CC)CCCC(C)Nc1nc(NC)nc(NCc2ccc(Cl)cc2Cl)n1 (configuration not stated) | –
5 | 2100 nM | CCN(CC)CCCC(C)Nc1nc(NCc2ccc(Cl)cc2Cl)nc2nc[nH]c12 (configuration not stated) | –
6 | 1910 nM | CCN(CC)CCCC(C)Nc1nc(NCc2ccc(Cl)cc2Cl)nc2ccccc12 (configuration not stated) | –
7 | – | C[C@@H]1C[C@H]2[C@@H]3CCC4=CC(=O)C=C[C@]4(C)[C@@]3(F)[C@@H](O)C[C@]2(C)[C@@]1(O)C(=O)CO | Activity [7]: Active
8 | 820 nM | CCN(CC)CCCC(C)Nc1ncc2ncn(Cc3ccc(Cl)cc3Cl)c2n1 (configuration not stated) | –
9 | 1100 nM | CCN(CC)CCCC(C)Nc1nc(NCc2ccc(Cl)cc2Cl)c2c(ncn2CC)n1 (configuration not stated) | –
10 | 2600 nM | CCN(CC)CCCC(C)Nc1nc(NCc2ccc(Cl)cc2Cl)nc2ncn(CC)c12 (configuration not stated) | –
11 | – | O=C([C@@H]1CCCCN1)N1CCN(c2nc(NCc3ccc(Cl)cc3Cl)c3cccnc3n2)CC1 | ED50 [8]: 10 mg/kg; Stability [5]: 0.003 nmol/mg/min; Activity [9]: Active
12 | 500 nM | CCN(CC)CCCC(C)Nc1nc(NCc2ccc(Cl)cc2Cl)c2ccccc2n1 (configuration not stated) | –
13 | 830 nM | CCN(CC)CCCC(C)Nc1ncc2c(ncn2Cc2ccc(Cl)cc2Cl)n1 (configuration not stated) | –
14 | 140 nM | CCN(CC)CCCC(C)Nc1nc(NCc2ccc(Cl)cc2Cl)c2cccnc2n1 (configuration not stated) | –
15 | 280 nM | CCN(CC)CCCC(C)Nc1ccc2cnn(Cc3ccc(Cl)cc3Cl)c2n1 (configuration not stated) | –
